Assay results: ChEMBL document CHEMBL3046238, “Synthesis and biological activity evaluation of 1,2,3-thiadiazole derivatives as potential elicitors with highly systemic acquired resistance” (2009)
Activity calls are given as the source filed them. The rule behind the calls is not given here.

Assays:
Format in all cases: functional
Tobacco mosaic virus = assay: Induction of systemic acquired resistance against Tobacco mosaic virus (TMV) in tobacco plants exposed to 500 ug/mL compound through leaf spray followed by 7 days culture under green house conditions assessed as inhibition of viral growth in leaves infected with Tobacco mosaic virus (TMV) measured 72 hr post viral infection by half-leaf juice rubbing method; set-up: scale not given: the % may be the effect or the level left
In short: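 Tobacco plants received compound by leaf spray or by soil irrigation, with double-distilled water as CK. Newly grown leaves were then rub-inoculated with TMV (5.88×10-2 μg/mL), and plants were kept at 25 °C for 72 h. Lesions on inoculated leaves were counted. Inhibition = (CK−A)/CK×100 from mean lesion numbers versus control.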

Puccinia triticina = assay: Antifungal activity against Puccinia triticina inoculated on 500 ug/mL compound pre-treated wheat plants with 3 to 5 leaves assessed as growth inhibition
In short: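 Healthy wheat plants at the 3-5 leaf stage were sprayed with compound (500 μg/mL) and then inoculated with spores. Inhibition percentage was calculated against the corresponding spore stack.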

Phytophthora infestans = assay: Antifungal activity against Phytophthora infestans assessed as growth inhibition at 50 ug/mL measured after 2 days post dose; details: for inhibition of growth at 50 µg/mL: 48 h, read-out: GI
In short: (§1)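 Compound stock at 500 μg/mL in DMF, diluted with sterile water in the dish and mixed into potato dextrose agar before setting. A 4 mm diameter fungal plug is placed on the plate and cultured at 24-26 °C. Colony diameter is measured after 2 days.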

Botrytis cinerea = assay: Antifungal activity against Botryotinia fuckeliana assessed as growth inhibition at 50 ug/mL measured after 2 days post dose; details: for inhibition of growth at 50 µg/mL: 48 h, read-out: GI
Cytospora mali = assay: Antifungal activity against Valsa mali assessed as growth inhibition at 50 ug/mL measured after 2 days post dose; details: for inhibition of growth at 50 µg/mL: 48 h, read-out: GI
Sclerotinia sclerotiorum = assay: Antifungal activity against Sclerotinia sclerotiorum assessed as growth inhibition at 50 ug/mL measured after 2 days post dose; details: 48 h, read-out: GI
Fusarium graminearum = assay: Antifungal activity against Fusarium graminearum assessed as growth inhibition at 50 ug/mL measured after 2 days post dose; details: for inhibition of growth at 50 µg/mL: 48 h, read-out: GI; in short: as §1
[1] = tested on: Botryosphaeria berengeriana; assay: Antifungal activity against Botryosphaeria berengeriana assessed as growth inhibition at 50 ug/mL measured after 2 days post dose; details: for inhibition of growth at 50 µg/mL: 48 h, read-out: GI
Alternaria solani = assay: Antifungal activity against Alternaria solani assessed as growth inhibition at 50 ug/mL measured after 2 days post dose; details: 48 h, read-out: GI
Fusarium fujikuroi = assay: Antifungal activity against Fusarium fujikuroi assessed as growth inhibition at 50 ug/mL measured after 2 days post dose; details: for inhibition of growth at 50 µg/mL: 48 h, read-out: GI
Ceratobasidium cereale = assay: Antifungal activity against Ceratobasidium cereale assessed as growth inhibition at 50 ug/mL measured after 2 days post dose; details: for inhibition of growth at 50 µg/mL: 48 h, read-out: GI
Fusarium oxysporum = assay: Antifungal activity against Fusarium oxysporum assessed as growth inhibition at 50 ug/mL measured after 2 days post dose; details: 48 h, read-out: GI
[2] = tested on: Colletotrichum gloeosporioides; assay: Antifungal activity against Glomerella cingulata assessed as growth inhibition at 50 ug/mL measured after 2 days post dose; details: for inhibition of growth at 50 µg/mL: 48 h, read-out: GI
Alternaria mali = assay: Antifungal activity against Alternaria mali assessed as growth inhibition at 50 ug/mL measured after 2 days post dose; details: for inhibition of growth at 50 µg/mL: 48 h, read-out: GI
Rhizoctonia solani = assay: Antifungal activity against Rhizoctonia solani assessed as growth inhibition at 50 ug/mL measured after 2 days post dose; details: for inhibition of growth at 50 µg/mL: 48 h, read-out: GI
Ustilaginoidea virens = assay: Antifungal activity against Villosiclava virens assessed as growth inhibition at 50 ug/mL measured after 2 days post dose; details: for inhibition of growth at 50 µg/mL: 48 h, read-out: GI
[3] = tested on: Fusarium oxysporum f. sp. vasinfectum; assay: Antifungal activity against Fusarium oxysporum f. sp. vasinfectum assessed as growth inhibition at 50 ug/mL measured after 2 days post dose; details: for inhibition of growth at 50 µg/mL: 48 h, read-out: GI
Mycosphaerella arachidis = assay: Antifungal activity against Mycosphaerella arachidis assessed as growth inhibition at 50 ug/mL measured after 2 days post dose; details: for inhibition of growth at 50 µg/mL: 48 h, read-out: GI

| Structure (SMILES) | Activity (Tobacco mosaic virus) | growth inhibition (GI) (Puccinia triticina) | inhibition of growth at 50 µg/mL (Phytophthora infestans) [%] | inhibition of growth at 50 µg/mL (Sclerotinia sclerotiorum) [%] | inhibition of growth at 50 µg/mL (Fusarium graminearum) [%] | inhibition of growth at 50 µg/mL [1] [%] | inhibition of growth at 50 µg/mL (Alternaria solani) [%] | inhibition of growth at 50 µg/mL (Fusarium oxysporum) [%] | inhibition of growth at 50 µg/mL [2] [%] | inhibition of growth at 50 µg/mL (Mycosphaerella arachidis) [%] | inhibition of growth at 50 µg/mL (Botrytis cinerea) [%] | inhibition of growth at 50 µg/mL (Cytospora mali) [%] | inhibition of growth at 50 µg/mL (Fusarium fujikuroi) [%] | inhibition of growth at 50 µg/mL (Ceratobasidium cereale) [%] | inhibition of growth at 50 µg/mL (Alternaria mali) [%] | inhibition of growth at 50 µg/mL (Rhizoctonia solani) [%] | inhibition of growth at 50 µg/mL (Ustilaginoidea virens) [%] | inhibition of growth at 50 µg/mL [3] [%] | other results |
| --- | --- | --- | --- | --- | --- | --- | --- | --- | --- | --- | --- | --- | --- | --- | --- | --- | --- | --- | --- |
| Cc1nnsc1-c1nnc(-c2ccco2)o1 | 0% | 0% | 0 | 0 | 22.2 | 38.9 | 53.6 | 19.1 | 42.1 | 87.5 | – | – | – | – | – | – | – | – | growth inhibition (GI) (Botrytis cinerea): inactive; growth inhibition (GI) (Cytospora mali): inactive; growth inhibition (GI) (Fusarium fujikuroi): inactive; growth inhibition (GI) (Ceratobasidium cereale): inactive; growth inhibition (GI) (Alternaria mali): inactive; growth inhibition (GI) (Rhizoctonia solani): inactive; growth inhibition (GI) (Ustilaginoidea virens): inactive; growth inhibition (GI) [3]: inactive |
| Cc1cccc(-c2nnc(-c3snnc3C)o2)c1 | inactive | 98% | 17.1 | 23.5 | 24.1 | 47.2 | 0 | 0 | 0 | 23.5 | 37.9 | 47.2 | 24.1 | 37.9 | 41.4 | 0 | 0 | 0 | – |
| Cc1nnsc1-c1nnc(/C=C/c2ccccc2)o1 | 0% | 20% | 20 | 0 | 36.8 | 46 | 31.6 | 36.3 | 13.8 | 27.3 | 0 | 20.3 | 21.1 | 0 | 0 | 0 | 0 | 23.7 | – |
| CCc1cc(-c2nnc(-c3snnc3C)o2)nn1C | 20% | 20% | 17.1 | 0 | 27.8 | 16.7 | 17.9 | 26.5 | 42.1 | 33.3 | – | – | – | – | – | – | – | – | growth inhibition (GI) (Botrytis cinerea): inactive; growth inhibition (GI) (Cytospora mali): inactive; growth inhibition (GI) (Fusarium fujikuroi): inactive; growth inhibition (GI) (Ceratobasidium cereale): inactive; growth inhibition (GI) (Alternaria mali): inactive; growth inhibition (GI) (Rhizoctonia solani): inactive; growth inhibition (GI) (Ustilaginoidea virens): inactive; growth inhibition (GI) [3]: inactive |
| CCCc1c(-c2nnc(-c3snnc3C)o2)cnn1-c1ccc(Cl)cc1 | 0% | 0% | – | 23.5 | 48.3 | 44.4 | 17.6 | 0 | 0 | 41.2 | 31 | 19.4 | 31 | 31 | 27.6 | 0 | 0 | 0 | growth inhibition (GI) (Phytophthora infestans): inactive |
| Cc1nnsc1-c1nnc(-c2ccc(=O)[nH]c2)o1 | inactive | inactive | 31 | 53.6 | 13.8 | 23.5 | 31 | 33.3 | 13.8 | 0 | 21.1 | 47.2 | 17.6 | 13.8 | 27.3 | 44.4 | 22.2 | 24.1 | – |
| COc1cccc(-c2nnc(-c3snnc3C)o2)c1 | 0% | 39% | 20 | 23.5 | 31 | 33.3 | 11.7 | 0 | 0 | 17.6 | 13.8 | 41.2 | 17.2 | 13.8 | 27.6 | 0 | 0 | 0 | – |
| Cc1ccc(-c2nnc(-c3snnc3C)o2)c(Cl)n1 | 30% | 17% | 30 | 0 | 31 | 38.9 | 0 | 0 | 0 | 23.5 | 17.2 | 22.2 | 17.2 | 13.8 | 24.1 | 22.2 | 17.6 | 0 | – |
| Cc1ccc(-c2nnc(-c3snnc3C)o2)s1 | inactive | 0% | – | 40.5 | 21.1 | 39.7 | 36.8 | 31.3 | 13.8 | 9 | 0 | 0 | 21.1 | 0 | 38.9 | 0 | 0 | 0 | growth inhibition (GI) (Phytophthora infestans): inactive |
| CCCCCCCc1nnc(-c2snnc2C)o1 | 0% | 83% | 100 | 32.1 | 34.2 | 25.4 | 31.6 | 12.5 | 42.1 | 0 | 0 | 0 | 21.1 | 0 | 38.9 | 26.6 | 0 | 0 | – |
| Cc1ccc(-c2nnc(-c3snnc3C)o2)cc1 | 0% | 11% | 0 | 56 | – | – | 18.4 | 0 | – | – | 2.1 | – | – | – | – | 67.9 | – | – | growth inhibition (GI) (Cytospora mali): inactive; growth inhibition (GI) (Fusarium graminearum): inactive; growth inhibition (GI) [1]: inactive; growth inhibition (GI) (Fusarium fujikuroi): inactive; growth inhibition (GI) (Ceratobasidium cereale): inactive; growth inhibition (GI) [2]: inactive; growth inhibition (GI) (Alternaria mali): inactive; growth inhibition (GI) (Ustilaginoidea virens): inactive; growth inhibition (GI) [3]: inactive; growth inhibition (GI) (Mycosphaerella arachidis): inactive |
| Cc1nn(-c2ccccc2)nc1-c1nnc(-c2snnc2C)o1 | 10% | 0% | – | 23.5 | 31 | 44.4 | 17.6 | 0 | 0 | 17.6 | 41.4 | 22.2 | 0 | 37.9 | 31 | 0 | 0 | 0 | growth inhibition (GI) (Phytophthora infestans): inactive |
